Laboratory results: ChEMBL document CHEMBL1123464, “Analogues of platelet activating factor. 5. Multiple oxygen substitution of the alkoxy chain” (J Med Chem, 1986)

Key:
Rattus norvegicus = test: Compound was evaluated in spontaneous hypertensive rats (SHR) for the intravenous dose required to decrease mean arterial blood pressure (MABP) 50 mmHg; type: functional, Artery
Summary of the method: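 Spontaneously hypertensive rats, intravenous dosing; mean arterial blood pressure monitored; dose lowering MABP by 50 mmHg extrapolated from the dose-response curve.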

[1] = Ratio value is (MAPB/platelet EC50)*10e-8; type: functional
Summary of the method: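 Selectivity index: intravenous hypotensive dose (SHR, 50 mmHg MABP drop) divided by rabbit PRP aggregation EC50; compared against racemic C16-PAF standard to judge separation of hypotensive and aggregatory effects.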

Oryctolagus cuniculus [2] = species: Oryctolagus cuniculus; test: Compound was evaluated in rabbit-platelet rich plasma (PRP) for the maximum aggregation response observed at 1.9*10e-4 molar concentration; type: functional
Oryctolagus cuniculus [3] = species: Oryctolagus cuniculus; test: Compound was evaluated in rabbit-platelet rich plasma (PRP) for the molar concentration required to produce 50% of maximum aggregation; type: functional
Summary of the method: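 Rabbit platelet-rich plasma; aggregation dose-response curves over 10^-4 to 10^-9 M, two to six replicates per dose level; EC50 is the molar concentration giving 50% of the compound's own maximum aggregation; n counts independent curve determinations.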

Oryctolagus cuniculus [4] = species: Oryctolagus cuniculus; test: Compound was evaluated in rabbit-platelet rich plasma (PRP) for the maximum aggregation response observed 6.8*10e-6 molar concentration; type: functional

| EC50 (Oryctolagus cuniculus [3]) [nM] | SMILES | Dose (Rattus norvegicus) [µg/kg] | Ratio [1] | Max aggregation (Oryctolagus cuniculus [2]) | Max aggregation (Oryctolagus cuniculus [4]) |
| --- | --- | --- | --- | --- | --- |
| 5300 | COCCOCCOCCCCCCCCOCC(COP(=O)([O-])OCC[N+](C)(C)C)OC(C)=O (configuration not stated) | 80.5 | 0.15 | 67 | – |
| 130 | CCCCCCCCCCOCCOCCOCC(COP(=O)([O-])OCC[N+](C)(C)C)OC(C)=O (configuration not stated) | 12.9 | 0.99 | 61 | – |

| SMILES | EC50 (Oryctolagus cuniculus [3]) [nM] | Dose (Rattus norvegicus) [µg/kg] | Ratio [1] | Max aggregation (Oryctolagus cuniculus [2]) | Max aggregation (Oryctolagus cuniculus [4]) |
| --- | --- | --- | --- | --- | --- |
| CCCCCCCCCCCCCCCCOCC(COP(=O)([O-])OCC[N+](C)(C)C)OC(C)=O (configuration not stated) [PLATELET ACTIVATING FACTOR] | 26.5 | 1.25 | 0.47 | – | 71 |
